In ChEMBL document CHEMBL3808357, “Discovery of N-(3-((1-Isonicotinoylpiperidin-4-yl)oxy)-4-methylphenyl)-3-(trifluoromethyl)benzamide (CHMFL-KIT-110) as a Selective, Potent, and Orally Available Type II c-KIT Kinase Inhibitor for Gastrointestinal Stromal Tumors (GISTs)” (J Med Chem, 2016):
pIC50: −log10 of the molar value. Activity calls are given as the source filed them. The calls are words filed in the database; no cut-off is given here.

Columns and labels:
[1] = Half life in Sprague-Dawley rat plasma at 10 mg/kg, po; assay type: ADME, organism-based
Outline: (§1)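 Male Sprague-Dawley rats, 8 weeks old, fasted overnight, dosed iv or orally. Formulation was 5% DMSO/40% PEG400/55% saline at 1 mg/mL. Blood (~0.2 mL) was drawn from the jugular vein into heparin. Sampling: iv at 1 min to 8 h; oral at 5 min to 24 h. Plasma was separated by centrifugation at 2−8 °C and stored at −80 °C.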

[2] = system: Mast/stem cell growth factor receptor Kit (Homo sapiens), P10721 [V559D,V654A]; test: Inhibition of Tel-fused cKIT V559D/V654A double mutant (unknown origin) transfected in mouse BAF3 cells assessed as decrease in cell proliferation after 72 hrs by celltiter-glo/CCK8 assay; assay type: cell-based
Outline: (§2)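 Stable BaF3 lines made by retroviral transduction with mutagenized TEL-KIT MSCV vectors, puromycin selection 48 h, then gradual IL-3 withdrawal until IL-3-independent; grown in RPMI 1640 with 10% FBS. Cells at 1 to 3 × 10⁴ cells/mL exposed to a concentration series for 72 h; viability read by CellTiter-Glo luminescence or CCK-8 absorbance (450/655 nm); GI50 from triplicate testing.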

[3] = target: Mast/stem cell growth factor receptor Kit (Homo sapiens) (UniProt P10721); test: Inhibition of cKIT autophosphorylation at Y703 in human GIST48B cells up to 10 uM after 2 hrs by Western blot analysis; assay type: cell-based
[4] = Apparent volume of distribution in Sprague-Dawley rat plasma at 1 mg/kg, iv; assay type: ADME, organism-based; conditions: read-out: Vz; outline: as §1
[5] = target: Mast/stem cell growth factor receptor Kit (Homo sapiens) (UniProt P10721); test: Inhibition of cKIT autophosphorylation at Y719 in human GIST882 cells up to 10 uM after 2 hrs by Western blot analysis; assay type: cell-based
[6] = target: Platelet-derived growth factor receptor alpha (Homo sapiens) (UniProt P16234); test: Inhibition of PDGFRalpha phosphorylation at Y849 in human GIST48B cells up to 10 uM after 2 hrs by Western blot analysis; assay type: cell-based
Outline: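 Cells were washed in cold PBS, lysed in RIPA and immunoblotted for phospho and total proteins, including pPDGFRα Y849/PDGFRβ Y857 and β-actin.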

[7] = target: Mast/stem cell growth factor receptor Kit (Homo sapiens) (UniProt P10721); test: Inhibition of cKIT autophosphorylation at Y823 in human GIST48B cells up to 10 uM after 2 hrs by Western blot analysis; assay type: cell-based
[8] = target: Mast/stem cell growth factor receptor Kit (Homo sapiens) (UniProt P10721); test: Inhibition of cKIT in human GIST882 cells assessed as suppression of AKT phosphorylation at S473 up to 10 uM after 2 hrs by Western blot analysis; assay type: cell-based
[9] = target: Mast/stem cell growth factor receptor Kit (Homo sapiens) (UniProt P10721); test: Inhibition of cKIT in human GIST882 cells assessed as suppression of S6K phosphorylation at T389 up to 10 uM after 2 hrs by Western blot analysis; assay type: cell-based
[10] = AUC(0 to t) in Sprague-Dawley rat plasma at 10 mg/kg, po; assay type: ADME, organism-based; outline: as §1
Mus musculus = test: Toxicity in nu/nu mouse xenografted with human GISTT1 cells assessed as body weight change at 25 to 100 mg/kg/day administered through oral gavage after 21 days; assay type: organism-based; conditions: in vivo, 504 h
Outline: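 Female nu/nu mice, 6 weeks old, injected subcutaneously in the right flank with 5 million GIST-T1 cells in PBS/Matrigel 1:1. At tumor volume 100–200 mm³, randomized to groups of six; daily oral gavage of 25, 50 or 100 mg/kg/d or vehicle (0.5% methylcellulose/0.4% Tween80 in water). Body weight measured daily, normalized to initial weight; mean ± SEM.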

[11] = system: Mast/stem cell growth factor receptor Kit (Homo sapiens), P10721 [N822K]; test: Inhibition of Tel-fused cKIT N822K mutant (unknown origin) transfected in mouse BAF3 cells assessed as decrease in cell proliferation after 72 hrs by celltiter-glo/CCK8 assay; assay type: cell-based
[12] = target: Epithelial discoidin domain-containing receptor 1 (Homo sapiens, UniProt Q08345); test: Inhibition of GST-tagged human DDR1 expressed in baculovirus after 1 hr by Z-lyte assay
[13] = MRT(0 to t) in Sprague-Dawley rat plasma at 10 mg/kg, po; assay type: ADME, organism-based
Outline: (§3)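 Male Sprague–Dawley rats, 8 weeks old, six in total, fasted overnight; compound dissolved in 5% DMSO/40% PEG400/55% saline (1 mg/mL dosing solution), given iv or orally. About 0.2 mL jugular blood taken with heparin at 1 min–8 h (iv) or 5 min–24 h (oral); plasma separated at 2–8 °C and stored at −80 °C before analysis.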

[14] = target: Mast/stem cell growth factor receptor Kit (Homo sapiens) (UniProt P10721); test: Inhibition of human wild type partial length cKIT expressed in bacterial expression system assessed as residual activity at 1 uM by KinomeScan method
Outline: (§4)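 KinomeScan competitive binding panel of 468 kinases and mutants, compound tested at 1 μM; read-out is percent activity remaining (binding relative to control).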

[15] = system: Mast/stem cell growth factor receptor Kit (Homo sapiens), P10721 [V559D,T670I]; test: Inhibition of Tel-fused cKIT T670I/V559D double mutant (unknown origin) transfected in mouse BAF3 cells assessed as decrease in cell proliferation after 72 hrs by celltiter-glo/CCK8 assay; assay type: cell-based; outline: as §2
[16] = Tmax in Sprague-Dawley rat plasma at 1 mg/kg, iv; assay type: ADME, organism-based; outline: as §3
[17] = Antiproliferative activity against CHO cells assessed as reduction in cell viability after 72 hrs by celltiter-glo/CCK8 assay; assay type: cell-based, Cricetulus griseus; conditions: chinese hamster
Outline: (§5)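 Cells were seeded at 1 to 3 × 10⁴ cells/mL with serial compound concentrations and incubated 72 h at 37 °C, 5% CO₂. Viability was read by CellTiter-Glo luminescence or CCK-8 absorbance (450/655 nm). GI50 values are from triplicate testing. GIST-T1 and CHO were grown in DMEM/10% FBS; GIST-882, GIST-48B and MV4-11 in IMDM/10% FBS; other lines in RPMI 1640/10% FBS.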

[18] = target: Mast/stem cell growth factor receptor Kit (Homo sapiens) (UniProt P10721); test: Inhibition of Tel-fused cKIT (unknown origin) transfected in mouse BAF3 cells assessed as decrease in cell proliferation after 72 hrs by celltiter-glo/CCK8 assay; assay type: cell-based; outline: as §5
[19] = target: Mast/stem cell growth factor receptor Kit (Homo sapiens) (UniProt P10721); test: Inhibition of cKIT in human GIST48B cells assessed as suppression of AKT phosphorylation at S473 up to 10 uM after 2 hrs by Western blot analysis; assay type: cell-based
[20] = Cell cycle arrest in human GIST48B cells at 0.3 to 3 uM after 24 hrs by propidium iodide/RNase staining based flow cytometric analysis; assay type: functional
Outline: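 Cells were then fixed in 70% cold ethanol at −20 °C overnight, stained with PI/RNase buffer and analysed by flow cytometry.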

[21] = target: Macrophage colony-stimulating factor 1 receptor (Homo sapiens, UniProt P07333); test: Inhibition of human wild type partial length CSF1R expressed in bacterial expression system assessed as residual activity at 1 uM by KinomeScan method; outline: as §4
[22] = Tmax in Sprague-Dawley rat plasma at 10 mg/kg, po; assay type: ADME, organism-based; outline: as §3
[23] = target: Mast/stem cell growth factor receptor Kit (Homo sapiens) (UniProt P10721); test: Inhibition of Tel-fused cKIT L567P mutant (unknown origin) transfected in mouse BAF3 cells assessed as decrease in cell proliferation after 72 hrs by celltiter-glo/CCK8 assay; assay type: cell-based
[24] = Antiproliferative activity against human BCR-ABL dependent MEG01 cells assessed as reduction in cell viability after 72 hrs by celltiter-glo/CCK8 assay; assay type: functional; conditions: MEG-01, 72 h

Chain of Mast/stem cell growth factor receptor Kit (Homo sapiens) (P10721 whole entry, the tested form may be a part): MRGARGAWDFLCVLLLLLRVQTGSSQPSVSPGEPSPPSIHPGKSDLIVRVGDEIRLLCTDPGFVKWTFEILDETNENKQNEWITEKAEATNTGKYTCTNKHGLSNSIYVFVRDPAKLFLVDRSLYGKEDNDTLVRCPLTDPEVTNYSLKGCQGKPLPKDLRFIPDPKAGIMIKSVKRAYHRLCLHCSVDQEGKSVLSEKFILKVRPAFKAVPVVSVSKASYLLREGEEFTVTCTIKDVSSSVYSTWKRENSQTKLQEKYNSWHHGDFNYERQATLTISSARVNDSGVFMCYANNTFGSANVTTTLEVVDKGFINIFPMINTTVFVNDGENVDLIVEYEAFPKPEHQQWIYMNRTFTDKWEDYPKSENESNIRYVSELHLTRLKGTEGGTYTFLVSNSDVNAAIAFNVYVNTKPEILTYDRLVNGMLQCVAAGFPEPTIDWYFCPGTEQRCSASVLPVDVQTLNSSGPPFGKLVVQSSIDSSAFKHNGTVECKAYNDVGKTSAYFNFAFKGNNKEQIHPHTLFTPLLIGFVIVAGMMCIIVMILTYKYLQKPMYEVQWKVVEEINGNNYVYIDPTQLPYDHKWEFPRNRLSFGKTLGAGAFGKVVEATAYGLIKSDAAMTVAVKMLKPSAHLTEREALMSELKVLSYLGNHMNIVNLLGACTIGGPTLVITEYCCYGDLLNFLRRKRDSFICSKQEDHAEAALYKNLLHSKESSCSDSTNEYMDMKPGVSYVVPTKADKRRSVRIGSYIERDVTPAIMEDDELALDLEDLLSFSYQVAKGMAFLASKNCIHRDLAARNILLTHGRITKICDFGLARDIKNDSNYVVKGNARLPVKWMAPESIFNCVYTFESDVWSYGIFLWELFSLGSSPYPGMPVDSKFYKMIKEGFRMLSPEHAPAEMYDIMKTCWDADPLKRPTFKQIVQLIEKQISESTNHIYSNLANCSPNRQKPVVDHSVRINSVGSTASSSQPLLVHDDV
Chain of Macrophage colony-stimulating factor 1 receptor (P07333 whole entry): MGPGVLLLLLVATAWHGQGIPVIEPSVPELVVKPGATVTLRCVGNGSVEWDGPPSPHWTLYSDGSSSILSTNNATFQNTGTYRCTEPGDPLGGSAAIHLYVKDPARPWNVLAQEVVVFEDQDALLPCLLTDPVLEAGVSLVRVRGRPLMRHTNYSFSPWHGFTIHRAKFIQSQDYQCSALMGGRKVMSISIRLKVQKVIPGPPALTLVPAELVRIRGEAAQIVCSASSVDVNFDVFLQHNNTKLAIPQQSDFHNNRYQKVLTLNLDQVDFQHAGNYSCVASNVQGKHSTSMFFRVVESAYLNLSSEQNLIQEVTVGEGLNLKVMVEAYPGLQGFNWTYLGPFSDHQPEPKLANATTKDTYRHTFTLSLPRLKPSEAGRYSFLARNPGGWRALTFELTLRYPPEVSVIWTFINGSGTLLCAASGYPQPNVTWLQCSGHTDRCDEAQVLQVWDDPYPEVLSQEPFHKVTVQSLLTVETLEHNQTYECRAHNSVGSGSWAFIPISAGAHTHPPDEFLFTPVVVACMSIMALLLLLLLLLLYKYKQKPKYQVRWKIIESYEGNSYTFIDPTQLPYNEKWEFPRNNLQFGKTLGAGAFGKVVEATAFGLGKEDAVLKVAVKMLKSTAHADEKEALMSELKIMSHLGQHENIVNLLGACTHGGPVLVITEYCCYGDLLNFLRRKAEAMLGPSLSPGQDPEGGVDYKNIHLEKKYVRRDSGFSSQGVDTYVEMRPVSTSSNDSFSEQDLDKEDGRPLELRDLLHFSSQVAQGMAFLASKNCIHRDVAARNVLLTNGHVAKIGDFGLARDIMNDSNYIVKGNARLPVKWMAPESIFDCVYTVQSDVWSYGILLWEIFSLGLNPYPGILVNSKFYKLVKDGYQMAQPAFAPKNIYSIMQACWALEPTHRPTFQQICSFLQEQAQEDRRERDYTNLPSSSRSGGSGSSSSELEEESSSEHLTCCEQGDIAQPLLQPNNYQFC
Chain of Mast/stem cell growth factor receptor Kit (Homo sapiens), P10721 [V559D,T670I] (P10721 whole entry V559D/T670I, the tested form may be a part): as the sequence (P10721 whole entry, the tested form may be a part) above, with V559D, T670I counted along it
Chain of Mast/stem cell growth factor receptor Kit (Homo sapiens), P10721 [N822K] (P10721 whole entry N822K, the tested form may be a part): as the sequence (P10721 whole entry, the tested form may be a part) above, with N822K counted along it
Chain of Epithelial discoidin domain-containing receptor 1 (Q08345 whole entry, the tested form may be a part): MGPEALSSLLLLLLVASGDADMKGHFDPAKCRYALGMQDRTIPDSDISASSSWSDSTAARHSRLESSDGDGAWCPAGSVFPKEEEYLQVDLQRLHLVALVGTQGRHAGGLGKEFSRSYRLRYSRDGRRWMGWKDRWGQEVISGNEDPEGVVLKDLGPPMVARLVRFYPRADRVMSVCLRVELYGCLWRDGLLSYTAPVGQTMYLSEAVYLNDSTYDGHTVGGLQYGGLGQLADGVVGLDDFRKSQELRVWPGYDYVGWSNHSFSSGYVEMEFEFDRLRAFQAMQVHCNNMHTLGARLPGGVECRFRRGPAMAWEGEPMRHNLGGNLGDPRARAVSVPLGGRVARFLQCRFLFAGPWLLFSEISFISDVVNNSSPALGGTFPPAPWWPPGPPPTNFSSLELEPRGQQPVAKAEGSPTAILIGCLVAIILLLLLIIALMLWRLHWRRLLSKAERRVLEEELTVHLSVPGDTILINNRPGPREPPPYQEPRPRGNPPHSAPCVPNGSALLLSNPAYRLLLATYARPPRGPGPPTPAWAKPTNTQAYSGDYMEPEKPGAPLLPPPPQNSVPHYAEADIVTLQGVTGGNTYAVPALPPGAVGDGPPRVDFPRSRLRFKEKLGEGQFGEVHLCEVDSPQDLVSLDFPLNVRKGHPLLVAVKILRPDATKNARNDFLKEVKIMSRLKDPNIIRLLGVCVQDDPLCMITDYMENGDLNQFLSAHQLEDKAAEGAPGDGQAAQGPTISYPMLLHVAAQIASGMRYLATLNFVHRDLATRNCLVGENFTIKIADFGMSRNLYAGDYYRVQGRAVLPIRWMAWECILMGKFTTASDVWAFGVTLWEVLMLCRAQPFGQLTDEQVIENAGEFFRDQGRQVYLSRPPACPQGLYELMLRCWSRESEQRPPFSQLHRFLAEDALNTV
Chain of Platelet-derived growth factor receptor alpha (Homo sapiens) (P16234 whole entry): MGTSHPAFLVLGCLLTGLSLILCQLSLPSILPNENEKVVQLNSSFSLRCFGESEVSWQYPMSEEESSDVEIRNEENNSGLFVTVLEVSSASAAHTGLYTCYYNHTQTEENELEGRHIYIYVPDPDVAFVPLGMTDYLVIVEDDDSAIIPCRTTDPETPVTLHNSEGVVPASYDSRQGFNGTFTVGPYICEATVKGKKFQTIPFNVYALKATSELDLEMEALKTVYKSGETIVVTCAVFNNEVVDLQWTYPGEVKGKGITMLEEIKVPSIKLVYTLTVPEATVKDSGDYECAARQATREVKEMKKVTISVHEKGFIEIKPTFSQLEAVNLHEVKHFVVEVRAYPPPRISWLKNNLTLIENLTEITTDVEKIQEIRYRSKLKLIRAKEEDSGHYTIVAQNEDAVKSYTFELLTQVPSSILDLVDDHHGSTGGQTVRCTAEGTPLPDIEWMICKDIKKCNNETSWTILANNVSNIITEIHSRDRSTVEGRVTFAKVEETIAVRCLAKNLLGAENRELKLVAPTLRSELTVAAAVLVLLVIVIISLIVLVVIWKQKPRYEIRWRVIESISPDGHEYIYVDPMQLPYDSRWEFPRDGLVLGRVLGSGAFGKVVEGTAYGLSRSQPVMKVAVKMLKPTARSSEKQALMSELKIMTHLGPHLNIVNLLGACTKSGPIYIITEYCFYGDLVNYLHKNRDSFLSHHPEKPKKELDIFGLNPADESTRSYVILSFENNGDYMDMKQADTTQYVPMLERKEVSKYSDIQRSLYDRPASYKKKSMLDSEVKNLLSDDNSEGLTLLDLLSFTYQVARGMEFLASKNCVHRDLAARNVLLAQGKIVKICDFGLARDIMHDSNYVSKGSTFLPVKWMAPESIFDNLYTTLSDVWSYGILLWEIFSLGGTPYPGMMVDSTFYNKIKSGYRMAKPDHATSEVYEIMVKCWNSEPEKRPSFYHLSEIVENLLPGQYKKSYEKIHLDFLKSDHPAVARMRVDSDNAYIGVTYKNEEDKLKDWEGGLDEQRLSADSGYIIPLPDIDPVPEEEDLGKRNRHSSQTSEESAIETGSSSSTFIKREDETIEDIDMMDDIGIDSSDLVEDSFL
Chain of Mast/stem cell growth factor receptor Kit (Homo sapiens), P10721 [V559D,V654A] (P10721 whole entry V559D/V654A, the tested form may be a part): as the sequence (P10721 whole entry, the tested form may be a part) above, with V559D, V654A counted along it

half-life [1]: 4.11 h
GI50 [2]: 1.05 µM
inhibition [3]: Active
Vd [4]: 3.22 L/kg
inhibition [5]: Active
inhibition [6]: Active
inhibition [7]: inactive
inhibition [8]: Active
inhibition [9]: Active
AUC(0-t) [10]: 715 ng·h/mL
GI50 [11]: 1.06 µM
pIC50 [12]: 6.90
MRT last [13]: 4.8 h
Activity [14]: 0.45%
GI50 [15]: 5.31 µM
Tmax [16]: 1.02 min
GI50 [18]: 0.19 µM
inhibition [19]: inactive
Activity [21]: 0.6%
Tmax [22]: 0.5 h
GI50 [23]: 0.15 µM
Compound: Cc1ccc(NC(=O)c2cccc(C(F)(F)F)c2)cc1OC1CCN(C(=O)c2ccncc2)CC1
Activity (Mus musculus): Non-toxic
GI50 at 72 h [17]: > 10 µM
Activity [20]: inactive
GI50 [24]: 7.43 µM
